# Experimental data published in ChEMBL document CHEMBL4052792, “3-Hydroxykynurenine, a Tryptophan Metabolite Generated during the Infection, Is Active Against Trypanosoma cruzi” (ACS Med Chem Lett, 2017).
# Active and inactive are the calls of the source. No cut-off for these calls is given here.
# Tests used:
# Type in all cases: functional
# [1] = system: Trypanosoma cruzi; assay: Induction of mitochondrial membrane depolarization in Trypanosoma cruzi Tulahuen trypomastigotes at 0.2 uM after 24 hrs by Rh123/propidium iodide staining-based flow cytometric analysis (reference value: 3.25 +/- 1.66%)
# How it was run: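 Trypomastigotes were treated with 3-HK for 24 h at 37 °C, then incubated with PI plus Rh123. Rh123 fluorescence was read by flow cytometry in PI-negative (live) parasites. The depolarized fraction was taken as the low-fluorescence M2 population. Index of variation = (treated median − control median)/control median. Three experiments were run.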
# [2] = system: Trypanosoma cruzi; assay: (§1) Trypanocidal activity against Trypanosoma cruzi Tulahuen amastigotes infected in BALB/C mouse bone marrow derived macrophages assessed as parasite infected macrophages at 400 uM treated for 24 hrs followed by compound washout measured after 48 hrs by immunofluorescence assay (reference value: 26.84 +/- 7.81%)
# [3] = system: Trypanosoma cruzi; assay: as §1, with “1500” for “400”
# [4] = system: Trypanosoma cruzi; assay: as §1, with “1800” for “400”
# [5] = system: Trypanosoma cruzi; assay: Trypanocidal activity against Trypanosoma cruzi Tulahuen amastigotes infected in BALB/C mouse bone marrow derived macrophages assessed as endocytic index at 0.2 uM treated for 24 hrs followed by compound washout measured after 48 hrs by immunofluorescence assay (reference value: 213.66 +/- 58.79)
# [6] = system: Trypanosoma cruzi; assay: Trypanocidal activity against Trypanosoma cruzi Tulahuen amastigotes infected in BALB/C mouse bone marrow derived macrophages assessed as endocytic index at 800 uM treated for 24 hrs followed by compound washout measured after 48 hrs by immunofluorescence assay (reference value: 213.66 +/- 58.79)
# [7] = system: Trypanosoma cruzi; assay: Trypanostatic activity against Trypanosoma cruzi Tulahuen amastigotes infected in BALB/C mouse bone marrow derived macrophages assessed as effect on flagellum structure at 20 uM after 24 hrs by transmission electron microscopic analysis
# How it was run: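 Bone marrow-derived macrophages were infected for 24 h, then exposed to 20 μM for 24 h or left untreated. Intracellular amastigote ultrastructure was examined by transmission electron microscopy, covering mitochondrion, nucleus, kinetoplast, flagellum, flagellar pocket, subpellicular microtubules and cytoplasmic structures.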
# [8] = Induction of apoptosis in BALB/C mouse BMDM assessed as cells with hypodiploid DNA content at 4000 uM after 24 hrs by FITC/propidium iodide staining based flow cytometric analysis (reference value: 29.9%)
structure (smiles),measurement,setting,value
Nc1c(O)cccc1C(=O)C[C@H](N)C(=O)O,Activity,[1],3.88%
same,Activity,[2],14.66%
same,Activity,[3],18.07%
same,Activity,[4],14.32%
same,Activity,[5],67.61
same,Activity,[6],99.39
same,Activity,[7],inactive
same,Activity,[8],30.9%
